Experimental data from ChEMBL document CHEMBL1152452, “Modifications incorporated in CpG motifs of oligodeoxynucleotides lead to antagonist activity of toll-like receptors 7 and 9” (2009).
Activity calls are given as the source filed them. The rule behind the calls is not given here.

What was measured:
[1] = target: T1, Toll-like receptor 9 (Mus musculus) (UniProt Q9EQU3); assay: Activation of mouse TLR9 expressed in HEK293 cells assessed as NF-kappaB level at 1 ug/mL after 18 hrs by reporter gene assay; assay type: cell-based
T1 sequence (whole entry): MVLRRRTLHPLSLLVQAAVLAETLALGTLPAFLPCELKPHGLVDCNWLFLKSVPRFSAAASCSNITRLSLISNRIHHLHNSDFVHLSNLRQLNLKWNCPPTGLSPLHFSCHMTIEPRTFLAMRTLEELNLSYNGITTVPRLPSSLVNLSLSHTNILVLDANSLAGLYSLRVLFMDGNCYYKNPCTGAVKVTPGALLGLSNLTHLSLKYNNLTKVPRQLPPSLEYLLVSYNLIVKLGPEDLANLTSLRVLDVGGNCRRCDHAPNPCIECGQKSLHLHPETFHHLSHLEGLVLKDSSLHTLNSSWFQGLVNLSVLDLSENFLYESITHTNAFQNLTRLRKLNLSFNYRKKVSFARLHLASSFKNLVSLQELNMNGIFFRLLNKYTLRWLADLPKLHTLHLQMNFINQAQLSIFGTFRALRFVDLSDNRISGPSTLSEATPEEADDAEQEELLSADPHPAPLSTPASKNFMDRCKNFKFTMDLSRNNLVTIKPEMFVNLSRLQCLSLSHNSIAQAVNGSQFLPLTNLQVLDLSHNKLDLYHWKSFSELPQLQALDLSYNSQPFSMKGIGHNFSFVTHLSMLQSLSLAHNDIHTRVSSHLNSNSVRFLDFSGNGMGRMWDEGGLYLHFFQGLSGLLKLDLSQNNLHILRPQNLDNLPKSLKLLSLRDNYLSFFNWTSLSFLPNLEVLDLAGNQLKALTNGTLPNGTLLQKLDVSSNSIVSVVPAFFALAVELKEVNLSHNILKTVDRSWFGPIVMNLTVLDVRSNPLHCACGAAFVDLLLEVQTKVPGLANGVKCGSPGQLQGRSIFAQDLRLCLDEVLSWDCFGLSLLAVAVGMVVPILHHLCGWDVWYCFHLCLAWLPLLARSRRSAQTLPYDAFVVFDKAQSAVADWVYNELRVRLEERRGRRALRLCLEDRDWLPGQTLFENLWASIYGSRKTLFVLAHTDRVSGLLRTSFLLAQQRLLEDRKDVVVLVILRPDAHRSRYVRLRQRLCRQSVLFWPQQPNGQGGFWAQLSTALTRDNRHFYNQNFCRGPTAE
Summary of the method: (§1)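 HEK293 cells stably expressing mouse TLR9 were transiently transfected with a SEAP reporter for 6 h, then stimulated with ODN at 0.1, 0.3 or 1 μg/mL for 18 h. Reporter expression is given as fold change in NF-κB activity over medium. Representative of two independent experiments.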

[2] = test system: J774; assay: Inhibition of 5'-CTATCTGACGTTCTCTGT-3'-activated NF-kappaB activity in mouse J774 cells at 2.5 ug/ml after 1 hr by EMSA; assay type: cell-based
Summary of the method: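 J774 murine macrophages were grown in DMEM with 10% FBS and antibiotics, plated at 5 × 10^6 cells/well, and co-incubated for 1 h with the agonist ODN (0.5 µg/mL) and test ODN (2.5 µg/mL). Nuclear extracts were prepared and NF-κB binding was analysed by EMSA on native polyacrylamide gels with autoradiography.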

[3] = test system: Mus musculus; assay: Immunostimulatory activity in C57BL/6 mouse assessed as induction of TNFalpha level in serum at 2 mg/kg, sc after 2 hrs by Luminex multiplex assay; assay type: functional, organism-based; design: dose 2 mg/kg
Summary of the method: (§2)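 Female C57BL/6 mice, 5–6 weeks old, n = 3, received a single 2 mg/kg subcutaneous ODN injection in the right flank. Blood was taken by retro-orbital bleeding 2 h later. Naive mice served as baseline. Representative of three experiments.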

[4] = test system: Mus musculus; assay: Immunostimulatory activity in C57BL/6 mouse assessed as inhibition of 5'-CTATCTGACGTTCTCTGT-3'-induced TNFalpha production in serum at 2 mg/kg, sc administered 24 hrs prior to 5'-CTATCTGACGTTCTCTGT-3' challenge measured after 2 hrs by Luminex multiplex assay; assay type: functional, organism-based; design: dose 2 mg/kg
Summary of the method: (§3)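 C57BL/6 mice received 2 mg/kg ODN sc in one flank. After 24 h, the TLR9 agonist ODN was given at 0.5 mg/kg sc in the opposite flank. Blood was drawn 2 h later and serum cytokines/chemokines were quantified by Luminex multiplex assay. Percent inhibition was taken against the agonist alone. Representative of three experiments.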

[5] = test system: Mus musculus; assay: Immunostimulatory activity in C57BL/6 mouse assessed as induction of MCP1 level in serum at 2 mg/kg, sc after 2 hrs by Luminex multiplex assay; assay type: functional, organism-based; design: dose 2 mg/kg; summary of the method: as §2
[6] = target: T1, Toll-like receptor 9 (Mus musculus); assay: Activation of mouse TLR9 expressed in HEK293 cells assessed as NF-kappaB level at 0.1 ug/mL after 18 hrs by reporter gene assay; assay type: cell-based; summary of the method: as §1
[7] = test system: Mus musculus; assay: Immunostimulatory activity in C57BL/6 mouse assessed as induction of IL12 level in serum at 2 mg/kg, sc after 2 hrs by sandwich ELISA; assay type: functional, organism-based; design: dose 2 mg/kg; summary of the method: as §2
[8] = test system: Splenocyte; assay: Immunostimulatory activity in C57BL/6 mouse splenocytes assessed as induction of IL6 secretion at 2 to 10 ug/ml after 24 hrs by sandwich ELISA; assay type: functional, cell-based
Summary of the method: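 C57BL/6 splenocytes (mice 5–8 weeks) at 5 × 10^6 cells/mL in RPMI complete medium. ODNs dissolved in PBS were added and the cells incubated at 37 °C for 24 h. Supernatant IL-12 or IL-6 was measured by sandwich ELISA. Runs were done two or three times, in duplicate per concentration.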

[9] = test system: J774; assay: Activation of NF-kappaB in mouse J774 cells at 2.5 ug/ml after 1 hr by EMSA; assay type: cell-based
Summary of the method: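 Murine J774 macrophages in DMEM with 10% FBS and antibiotics, plated at 5×10^6 cells/well. ODNs were given alone or together for 1 h. For inhibition, the agonist ODN at 0.5 μg/mL was co-incubated with the modified ODN at 2.5 μg/mL. Nuclear extracts were resolved by EMSA on native polyacrylamide gels and read by autoradiography.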

[10] = test system: Mus musculus; assay: Immunostimulatory activity in C57BL/6 mouse assessed as inhibition of 5'-CTATCTGACGTTCTCTGT-3'-induced KC production in serum at 2 mg/kg, sc administered 24 hrs prior to 5'-CTATCTGACGTTCTCTGT-3' challenge measured after 2 hrs by Luminex multiplex assay; assay type: functional, organism-based; design: dose 2 mg/kg; summary of the method: as §3
[11] = test system: Splenocyte; assay: Inhibition of 5'-CTATCTGACGTTCTCTGT-3'-induced IL12 secretion in C57BL/6 mouse splenocytes at 4 ug/ml after 24 hrs by sandwich ELISA; assay type: functional, cell-based
Summary of the method: (§4)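 Splenocytes from 5–8-week C57BL/6 mice, 5 × 10^6 cells/mL in RPMI complete medium, were co-incubated with the TLR9 agonist ODN (1 µg/mL) plus test ODN at 1 or 4 µg/mL, or over a concentration series, at 37 °C for 24 h. Supernatant IL-12 or IL-6 was measured by sandwich ELISA. Runs were done in duplicate, with three independent experiments.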

[12] = test system: Splenocyte; assay: Inhibition of 5'-CTATCTGACGTTCTCTGT-3'-induced IL6 secretion in C57BL/6 mouse splenocytes at 4 ug/ml after 24 hrs by sandwich ELISA; assay type: functional, cell-based; summary of the method: as §4

| Activity [1] | Activity [6] | SMILES | Activity [2] | Activity [3] | Activity [4] | Activity [5] | Activity [7] | Activity [8] | Activity [9] | Activity [10] | Activity [11] | Activity [12] |
| --- | --- | --- | --- | --- | --- | --- | --- | --- | --- | --- | --- | --- |
| inactive | inactive | COC1[C@H](n2cc(C)c(N)nc2=O)O[C@H](COP(=O)(S)O[C@H]2C[C@H](n3cnc4c(N)ncnc43)O[C@@H]2COP(=O)(S)O[C@H]2C[C@H](n3cnc4c(=O)[nH]c(N)nc43)O[C@@H]2COP(=O)(S)O[C@H]2C[C@H](n3cc(C)c(=O)[nH]c3=O)O[C@@H]2COP(=O)(S)O[C@H]2C[C@H](n3ccc(N)nc3=O)O[C@@H]2COP(=O)(S)O[C@H]2C[C@H](n3cc(C)c(=O)[nH]c3=O)O[C@@H]2COP(=O)(S)O[C@H]2C[C@H](n3cnc4c(N)ncnc43)O[C@@H]2COP(=O)(S)O[C@H]2C[C@H](n3cc(C)c(=O)[nH]c3=O)O[C@@H]2COP(=O)(S)O[C@H]2C[C@H](n3ccc(N)nc3=O)O[C@@H]2CO)[C@H]1OP(=O)(S)OC[C@H]1O[C@@H](n2cnc3c(=O)[nH]c(N)nc32)C[C@@H]1OP(=O)(S)OC[C@H]1O[C@@H](n2cc(C)c(=O)[nH]c2=O)C[C@@H]1OP(=O)(S)OC[C@H]1O[C@@H](n2cc(C)c(=O)[nH]c2=O)C[C@@H]1OP(=O)(S)OC[C@H]1O[C@@H](n2ccc(N)nc2=O)C[C@@H]1OP(=O)(S)OC[C@H]1O[C@@H](n2cc(C)c(=O)[nH]c2=O)C[C@@H]1OP(=O)(S)OC[C@H]1O[C@@H](n2ccc(N)nc2=O)C[C@@H]1OP(=O)(S)OC[C@H]1O[C@@H](n2cc(C)c(=O)[nH]c2=O)C[C@@H]1OP(=O)(S)OC[C@H]1O[C@@H](n2cnc3c(=O)[nH]c(N)nc32)C[C@@H]1OP(=O)(S)OC[C@H]1O[C@@H](n2cc(C)c(=O)[nH]c2=O)C[C@@H]1O (some centres not stated) | Active | inactive | Active | inactive | inactive | Active | inactive | Active | – | – |
| inactive | inactive | COC1[C@H](n2cnc3c(=O)[nH]c(N)nc32)O[C@H](COP(=O)(S)O[C@H]2C[C@H](n3cc(C)c(N)nc3=O)O[C@@H]2COP(=O)(S)O[C@H]2C[C@H](n3cnc4c(N)ncnc43)O[C@@H]2COP(=O)(S)O[C@H]2C[C@H](n3cnc4c(=O)[nH]c(N)nc43)O[C@@H]2COP(=O)(S)O[C@H]2C[C@H](n3cc(C)c(=O)[nH]c3=O)O[C@@H]2COP(=O)(S)O[C@H]2C[C@H](n3ccc(N)nc3=O)O[C@@H]2COP(=O)(S)O[C@H]2C[C@H](n3cc(C)c(=O)[nH]c3=O)O[C@@H]2COP(=O)(S)O[C@H]2C[C@H](n3cnc4c(N)ncnc43)O[C@@H]2COP(=O)(S)O[C@H]2C[C@H](n3cc(C)c(=O)[nH]c3=O)O[C@@H]2COP(=O)(S)O[C@H]2C[C@H](n3ccc(N)nc3=O)O[C@@H]2CO)[C@H]1OP(=O)(S)OC[C@H]1O[C@@H](n2cc(C)c(=O)[nH]c2=O)C[C@@H]1OP(=O)(S)OC[C@H]1O[C@@H](n2cc(C)c(=O)[nH]c2=O)C[C@@H]1OP(=O)(S)OC[C@H]1O[C@@H](n2ccc(N)nc2=O)C[C@@H]1OP(=O)(S)OC[C@H]1O[C@@H](n2cc(C)c(=O)[nH]c2=O)C[C@@H]1OP(=O)(S)OC[C@H]1O[C@@H](n2ccc(N)nc2=O)C[C@@H]1OP(=O)(S)OC[C@H]1O[C@@H](n2cc(C)c(=O)[nH]c2=O)C[C@@H]1OP(=O)(S)OC[C@H]1O[C@@H](n2cnc3c(=O)[nH]c(N)nc32)C[C@@H]1OP(=O)(S)OC[C@H]1O[C@@H](n2cc(C)c(=O)[nH]c2=O)C[C@@H]1O (some centres not stated) | Active | inactive | Active | inactive | inactive | Active | inactive | Active | – | – |
| inactive | inactive | CO[C@@H]1[C@H](OP(=O)(S)OC[C@H]2O[C@@H](n3cc(C)c(=O)[nH]c3=O)C[C@@H]2OP(=O)(S)OC[C@H]2O[C@@H](n3cc(C)c(=O)[nH]c3=O)C[C@@H]2OP(=O)(S)OC[C@H]2O[C@@H](n3ccc(N)nc3=O)C[C@@H]2OP(=O)(S)OC[C@H]2O[C@@H](n3cc(C)c(=O)[nH]c3=O)C[C@@H]2OP(=O)(S)OC[C@H]2O[C@@H](n3ccc(N)nc3=O)C[C@@H]2OP(=O)(S)OC[C@H]2O[C@@H](n3cc(C)c(=O)[nH]c3=O)C[C@@H]2OP(=O)(S)OC[C@H]2O[C@@H](n3cnc4c(=O)[nH]c(N)nc43)C[C@@H]2OP(=O)(S)OC[C@H]2O[C@@H](n3cc(C)c(=O)[nH]c3=O)C[C@@H]2O)[C@@H](COP(=O)(S)O[C@H]2C[C@H](n3ccc(N)nc3=O)O[C@@H]2COP(=O)(S)O[C@H]2C[C@H](n3cnc4c(N)ncnc43)O[C@@H]2COP(=O)(S)O[C@H]2C[C@H](n3cnc4c(=O)[nH]c(N)nc43)O[C@@H]2COP(=O)(S)O[C@H]2C[C@H](n3cc(C)c(=O)[nH]c3=O)O[C@@H]2COP(=O)(S)O[C@H]2C[C@H](n3ccc(N)nc3=O)O[C@@H]2COP(=O)(S)O[C@H]2C[C@H](n3cc(C)c(=O)[nH]c3=O)O[C@@H]2COP(=O)(S)O[C@H]2C[C@H](n3cnc4c(N)ncnc43)O[C@@H]2COP(=O)(S)O[C@H]2C[C@H](n3cc(C)c(=O)[nH]c3=O)O[C@@H]2COP(=O)(S)O[C@H]2C[C@H](n3ccc(N)nc3=O)O[C@@H]2CO)O[C@H]1n1cnc2c(=O)[nH]c(N)nc21 (some centres not stated) | Active | inactive | Active | inactive | inactive | Active | inactive | Active | Active | Active |
